# Test results reported in ChEMBL document CHEMBL2396536, “Curcuminoids block TGF-β signaling in human breast cancer cells and limit osteolysis in a murine model of breast cancer bone metastasis” (J Nat Prod, 2013).
# Activity calls are given as the source filed them. No cut-off for these calls is given here.
# Tested on: MDA-MB-231
# Test: Inhibition of osteolytic bone metastases in human MDA-MB-231 cells xenografted in athymic nude mouse left cardiac ventricle assessed as effect on tumor burden at 25 to 50 mg/kg, ip administered every other day for 3 weeks by histological analysis
# Type: functional, organism-based
# Conditions: Heart left ventricle
# Outline: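 Intracardiac MDA-MB-231 model in female nude mice, dosed ip every other day for 21 days, n = 11/group. Hindlimbs harvested day 21, formalin-fixed and EDTA-decalcified. Tumor area measured blinded on mid-sagittal 5 μm H&E sections of tibiae and femora at 10x magnification.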
row,Structure (SMILES),inhibition
1,COc1cc(/C=C/C(O)=C/C(=O)/C=C/c2ccc(O)cc2)ccc1O [DEMETHOXYCURCUMIN],inactive

# Tested on: Mus musculus
# Test: Toxicity in human MDA-MB-231 cells xenografted athymic nude mouse left cardiac ventricle assessed as effect on spleen weight at 25 mg/kg, ip administered every other day for 3 weeks (reference value: 0.134 +/- 0.02 gram)
# Type: organism-based
# Set-up: dose 25 mg/kg, route intraperitoneal
# Conditions: in vivo, 504 h
row,Structure (SMILES),Activity [g]
1,COc1cc(/C=C/C(O)=C/C(=O)/C=C/c2ccc(O)cc2)ccc1O [DEMETHOXYCURCUMIN],0.129

# Tested on: Mus musculus
# Test: Toxicity in human MDA-MB-231 cells xenografted athymic nude mouse left cardiac ventricle assessed as effect on hematocrit at 50 mg/kg, ip administered every other day for 3 weeks (reference value: 30.2 +/- 1.5%)
# Type: organism-based, Heart
# Set-up: dose 50 mg/kg, route intraperitoneal
# Conditions: in vivo, 504 h
row,Structure (SMILES),Activity [%]
1,COc1cc(/C=C/C(O)=C/C(=O)/C=C/c2ccc(O)cc2)ccc1O [DEMETHOXYCURCUMIN],31.1

# Tested on: MDA-MB-231
# Test: Inhibition of TGF-beta-induced PTHrP secretion in human MDA-MB-231 cells at 100 uM treated 4 hrs before TGF-beta challenge measured after 24 hrs by radioimmunoassay
# Type: functional, cell-based
# Conditions: not given
# Outline: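 MDA-MB-231 plated at 5 × 10^4 cells/cm2 and held overnight in DMEM with 10% FBS. Pre-treated 4 h with compound (0.1–100 μM in methods; 0.1–300 μM in legend) in 2% FBS, then recombinant human TGF-β1 (5 ng/mL) or medium alone for 24 h. PTHrP measured in conditioned media by radioimmunoassay, n = 4 wells/group. IC50 from four-parameter logistic fit.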
row,Structure (SMILES),inhibition
1,COc1cc(/C=C/C(O)=C/C(=O)/C=C/c2ccc(O)cc2)ccc1O [DEMETHOXYCURCUMIN],Active

# Tested on: Mus musculus
# Test: Toxicity in human MDA-MB-231 cells xenografted athymic nude mouse left cardiac ventricle assessed as effect on liver weight at 25 mg/kg, ip administered every other day for 3 weeks (reference value: 1 +/- 0.10 gram)
# Type: organism-based, Heart
# Set-up: dose 25 mg/kg, route intraperitoneal
# Conditions: in vivo, 504 h
row,Structure (SMILES),Activity [g]
1,COc1cc(/C=C/C(O)=C/C(=O)/C=C/c2ccc(O)cc2)ccc1O [DEMETHOXYCURCUMIN],0.987

# Tested on: Mus musculus
# Test: Toxicity in human MDA-MB-231 cells xenografted athymic nude mouse left cardiac ventricle assessed as effect on white blood cells at 50 mg/kg, ip administered every other day for 3 weeks (reference value: 5.84 +/- 1.3 K/uL)
# Conditions: in vivo, 504 h
row,Structure (SMILES),Activity [K/uL]
1,COc1cc(/C=C/C(O)=C/C(=O)/C=C/c2ccc(O)cc2)ccc1O [DEMETHOXYCURCUMIN],6.83

# Tested on: Mus musculus
# Test: Toxicity in human MDA-MB-231 cells xenografted athymic nude mouse left cardiac ventricle assessed as effect on spleen weight at 50 mg/kg, ip administered every other day for 3 weeks (reference value: 0.134 +/- 0.02 gram)
# Type: organism-based
# Set-up: dose 50 mg/kg, route intraperitoneal
# Conditions: in vivo, 504 h
row,Structure (SMILES),Activity [g]
1,COc1cc(/C=C/C(O)=C/C(=O)/C=C/c2ccc(O)cc2)ccc1O [DEMETHOXYCURCUMIN],0.139

# Tested on: MDA-MB-231
# Test: Inhibition of osteolytic bone metastases in human MDA-MB-231 cells xenografted in athymic nude mouse left cardiac ventricle assessed as reduction in lytic bone lesion area at 25 to 50 mg/kg, ip administered every other day for 3 weeks measured on day 16 relative to control
# Type: functional, Heart left ventricle
# Conditions: dose mg/kg 25-50; route intraperitoneal
# Outline: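 Four-week female athymic nude mice inoculated with 1 × 10^5 MDA-MB-231 cells in 0.1 mL PBS into the left cardiac ventricle. Dosed ip at 25 or 50 mg/kg or vehicle every other day from day 1 for 21 days, n = 11/group. Lytic lesion area quantified on radiographs on days 12, 16 and 21. Two-way ANOVA with Bonferroni.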
row,Structure (SMILES),inhibition (INH) [%]
1,COc1cc(/C=C/C(O)=C/C(=O)/C=C/c2ccc(O)cc2)ccc1O [DEMETHOXYCURCUMIN],51

# Biological target: Mothers against decapentaplegic homolog 3 (Homo sapiens) (UniProt P84022)
# Sequence (P84022 2-425 limits assumed): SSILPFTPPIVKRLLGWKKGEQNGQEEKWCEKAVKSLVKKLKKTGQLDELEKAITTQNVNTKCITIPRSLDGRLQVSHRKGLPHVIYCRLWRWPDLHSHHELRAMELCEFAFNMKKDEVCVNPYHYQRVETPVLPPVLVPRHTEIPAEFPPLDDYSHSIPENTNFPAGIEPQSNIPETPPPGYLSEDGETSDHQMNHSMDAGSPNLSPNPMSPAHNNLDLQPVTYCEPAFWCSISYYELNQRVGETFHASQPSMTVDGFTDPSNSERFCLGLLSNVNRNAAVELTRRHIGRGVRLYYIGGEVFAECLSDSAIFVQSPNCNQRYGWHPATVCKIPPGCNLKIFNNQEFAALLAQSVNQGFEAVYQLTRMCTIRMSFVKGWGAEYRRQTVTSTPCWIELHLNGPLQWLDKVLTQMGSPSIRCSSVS
# Test: Inhibition of TGF-beta-induced Smad3 phosphorylation in human MDA-MB-231 cells treated 12 hrs before TGF-beta challenge measured after 1 hr by Western blotting
# Type: cell-based
# Conditions: not given
# Outline: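 Subconfluent MDA-MB-231 pre-treated 12 h with compound (80 μM), then TGF-β (5 ng/mL) for 1 h. RIPA whole-cell lysates (18 μg) run on SDS-PAGE and transferred to PVDF. Probed with rabbit anti-phospho-Smad2, phospho-Smad3, phospho-p38 or Ets-1 (1:1000, overnight, 4 °C). β-actin used as loading control. Chemiluminescent detection; three independent experiments.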
row,Structure (SMILES),inhibition
1,COc1cc(/C=C/C(O)=C/C(=O)/C=C/c2ccc(O)cc2)ccc1O [DEMETHOXYCURCUMIN],Active

# Tested on: MDA-MB-231
# Test: Inhibition of osteolytic bone metastases in human MDA-MB-231 cells xenografted in athymic nude mouse left cardiac ventricle assessed as reduction of bone-tumor interface at 50 mg/kg, ip administered every other day for 3 weeks
# Type: functional
# Conditions: MDA-MB-231, Heart left ventricle, 504 h, route intraperitoneal
# Outline: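 Intracardiac MDA-MB-231 model in nude mice, dosed ip every other day for 21 days. Mid-sagittal tibia and femur sections TRAP-stained. TRAP+ multinucleated (>3 nuclei) cells counted at 40x along the tumor-bone interface. Expressed as osteoclasts per mm of interface.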
row,Structure (SMILES),inhibition in vivo at 50 mg/kg [%]
1,COc1cc(/C=C/C(O)=C/C(=O)/C=C/c2ccc(O)cc2)ccc1O [DEMETHOXYCURCUMIN],48

# Tested on: Mus musculus
# Test: Toxicity in human MDA-MB-231 cells xenografted athymic nude mouse left cardiac ventricle assessed as effect on alanine aminotransferase at 50 mg/kg, ip administered every other day for 3 weeks (reference value: 7.04 +/- 2.2 U/L)
# Type: organism-based, Heart
# Set-up: dose 50 mg/kg, route intraperitoneal
# Conditions: in vivo, 504 h
row,Structure (SMILES),Activity [U/L]
1,COc1cc(/C=C/C(O)=C/C(=O)/C=C/c2ccc(O)cc2)ccc1O [DEMETHOXYCURCUMIN],5.02

# Tested on: Mus musculus
# Test: Toxicity in human MDA-MB-231 cells xenografted athymic nude mouse left cardiac ventricle assessed as effect on bone-forming osteoblast cell at 25 to 50 mg/kg, ip administered every other day for 3 weeks
# Type: organism-based, Heart
# Set-up: dose 25-50 mg/kg, route intraperitoneal
# Conditions: in vivo, 504 h
row,Structure (SMILES),Activity
1,COc1cc(/C=C/C(O)=C/C(=O)/C=C/c2ccc(O)cc2)ccc1O [DEMETHOXYCURCUMIN],Non-toxic

# Tested on: Mus musculus
# Test: Toxicity in human MDA-MB-231 cells xenografted athymic nude mouse left cardiac ventricle assessed as effect on platelets at 50 mg/kg, ip administered every other day for 3 weeks (reference value: 513 +/- 54 K/uL)
# Type: organism-based, Heart
# Set-up: dose 50 mg/kg, route intraperitoneal
# Conditions: in vivo, 504 h
row,Structure (SMILES),Activity [K/uL]
1,COc1cc(/C=C/C(O)=C/C(=O)/C=C/c2ccc(O)cc2)ccc1O [DEMETHOXYCURCUMIN],589

# Tested on: MDA-MB-231
# Test: Inhibition of osteolytic bone metastases in human MDA-MB-231 cells xenografted in athymic nude mouse left cardiac ventricle assessed as improvement in body weight at 25 to 50 mg/kg, ip administered every other day for 3 weeks measured on day 16 relative to vehicle-treated control
# Type: functional, organism-based
# Conditions: Heart left ventricle
row,Structure (SMILES),Activity
1,COc1cc(/C=C/C(O)=C/C(=O)/C=C/c2ccc(O)cc2)ccc1O [DEMETHOXYCURCUMIN],Active

# Tested on: MDA-MB-231
# Test: Inhibition of TGF-beta-induced Ets-1 expression in human MDA-MB-231 cells treated 12 hrs before TGF-beta challenge measured after 1 hr by Western blotting
# Conditions: not given
row,Structure (SMILES),inhibition
1,COc1cc(/C=C/C(O)=C/C(=O)/C=C/c2ccc(O)cc2)ccc1O [DEMETHOXYCURCUMIN],Active
